Results as given in ChEMBL document CHEMBL1137710, “Synthesis and in vitro antitumor activity of new quinoxaline derivatives” (2009).

Experiments:
Format in all cases: functional
NCI-H226 = assay: Growth inhibition of human NCI-H226 cells after 48 hrs by sulforhodamine B assay; details: NCI-H226, 48 h; for TGI: read-out: pTGI (converted)
Summary of the method: (§1)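 NCI 60-human-tumor-cell-line panel, with compounds tested over a 5-log dose range. Values are taken from dose-response curves as log10 molar concentrations: GI50 is 50% net growth inhibition, TGI is total growth inhibition, and LC50 is 50% net cell death.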

MDA-N = assay: Growth inhibition of human MDA-N cells after 48 hrs by sulforhodamine B assay; details: for CC50: read-out: pLC50 (the source's name) (converted); for TGI: read-out: pTGI (converted)
HCC 2998 = assay: Growth inhibition of human HCC2998 cells after 48 hrs by sulforhodamine B assay; details: HCC 2998, 48 h; for TGI: read-out: pTGI (converted); summary of the method: as §1

Row | Compound | GI50 (NCI-H226) [µM] | LC50 (NCI-H226) [µM] | TGI (NCI-H226) [µM] | GI50 (MDA-N) [µM] | CC50 (MDA-N) [µM] | TGI (MDA-N) [µM] | GI50 (HCC 2998) [µM] | TGI (HCC 2998) [µM] | LC50 (50% net cell kill) (HCC 2998) [µM]
1 | Nc1cc(N)c2nc(-c3ccccc3)c(Oc3ccc(Cl)c(Cl)c3)nc2c1 | 15.1 | > 100 | 49 | – | – | – | – | – | –
2 | Nc1cc(N)c2nc(-c3ccccc3)c(Sc3ccc(Cl)c(Cl)c3)nc2c1 | 3.02 | > 100 | 9.12 | – | – | – | – | – | –
3 | Nc1cc(N)c2nc(-c3ccccc3)c(Sc3ccc(F)cc3)nc2c1 | 19.1 | > 100 | 46.8 | – | – | – | – | – | –
4 | COc1ccc(Oc2nc3cc(N)cc(N)c3nc2-c2ccccc2)cc1 | – | – | – | 35.5 | > 100 | > 100 | – | – | –
5 | COc1cc(OC)cc(Oc2nc3cc(N)cc(N)c3nc2-c2ccccc2)c1 | 6.61 | – | 42.7 | – | – | – | 2.51 | 13.8 | –
6 | COc1cc(CNc2nc3cc(N)cc(N)c3nc2-c2ccccc2)cc(OC)c1OC | 10 | > 50.1 | 22.4 | – | – | – | – | – | –
7 | Nc1cc(N)c2nc(-c3ccccc3)c(NCc3ccc(F)cc3)nc2c1 | 22.4 | > 100 | 47.9 | – | – | – | – | – | –
8 | COc1ccc(CNc2nc3cc(N)cc(N)c3nc2-c2ccccc2)cc1 | 20.4 | > 100 | 70.8 | 14.1 | 53.7 | 27.5 | 21.9 | 51.3 | > 100
9 | COc1ccc(CNc2nc3cc(N)cc(N)c3nc2-c2ccccc2)cc1OC | 14.5 | 64.6 | 30.9 | – | – | – | 22.9 | 56.2 | > 100
10 | COc1ccc(Sc2nc3cc(N)cc(N)c3nc2-c2ccccc2)cc1 | – | > 100 | > 100 | – | – | – | – | – | –
11 | Nc1cc(N)c2nc(-c3ccccc3)c(Oc3ccc(F)cc3)nc2c1 | 20.4 | > 100 | 49 | – | – | – | – | – | –
12 | Nc1cc(N)c2nc(-c3ccccc3)c(NCc3ccc(Cl)c(Cl)c3)nc2c1 | 22.4 | 95.5 | 46.8 | – | – | – | – | – | –
13 | COc1cc(CNc2nc3cc(N)cc(N)c3nc2-c2ccccc2)cc(OC)c1 | – | – | – | 2.34 | > 100 | 5.25 | – | – | –
